Screening results (PubChem)
Compounds with a hit are over-represented: about 1.8% of the library has one in this group of screens.
Jurkat NFkB inh – lowers PMA/ionomycin-induced NF-kB signal in Jurkat cells | PMA/ionomycin-induced NF-kB luciferase reporter, luminescence | inhibition, % at 4 µM | 330,000 compounds, 0.53% hits | AID 435003; in the data active = inhibition above about 50%
Gli-Sufu block – antagonists of Gli-Sufu signaling | 340,000 compounds, 0.74% hits | AID 588413 | inhibition, % at 5 µM | Sufu-KO-LIGHT fibroblasts, Gli luciferase reporter luminescence;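 active = inhibition above about 55%, limit read from the data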;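 note: 0% = DMSO-treated cells and 100% = wells with medium but no cells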
iPSC survival up – increases survival of single human iPS cells; hiPSC single-cell survival, ATPlite luminescence; 100% = ROCK inhibitor wells, 0% = DMSO; survival enhancement, % at 20 µM; 360,000 compounds, 0.044% hits; AID 602274; in the data active = survival enhancement above about 18%;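 note: cells exposed to compounds for 16 hours before the ATP read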
Hep lipid drop – modulators of hepatic lipid droplet formation; 240,000 compounds, 0.4% hits; inhibition, % at 6.5 µM; AML12 mouse hepatocytes, oleate lipid droplets, BODIPY imaging;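 active = lipid droplet intensity inhibited by at least 50%, with more than 500 cells counted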
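Assay system: AML12 hepatocytes (mouse); Probe or stimulus: oleic acid at 100 µM to induce lipid droplet formation; Dosing: compound at 6.5 µM only; Schedule: compound with oleate, overnight; Detection: fluorescence imaging, 20x objective, two fields per well; Measure: % inhibition of lipid droplet signal.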
697 NFkB inh – lowers PMA/ionomycin-induced NF-kB signal in 697 B cells; inhibition, % at 4 µM; 697 B-cell NF-kB luciferase reporter, 16 h; 330,000 compounds, 0.33% hits; in the data active = inhibition above about 35%
TAG inh – inhibitors of triacylglycerol accumulation; H9c2 cells, Nile Red lipid (TAG) fluorescence; cells loaded with 200 µM oleic acid; AID 651582; 230,000 compounds, 0.66% hits; inhibition, % at 12.5 µM;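 active = pattern-corrected inhibition of lipid staining of at least 50% with the nuclear-stain viability signal not falling by more than 50%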;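 note: 0% = DMSO wells and 100% = triacsin C control wells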
Gli antag conf – Gli-SUFU antagonism confirmation, single concentration | shares compounds with Gli-Sufu block | Sufu-KO-LIGHT cells, Gli luciferase reporter, luminescence | inhibition, % at 5 µM | 2,500 compounds, 40% hits | AID 602428;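 active = mean inhibition at 5 µM reaching about 45%, limit read from the data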;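 note: plate controls were DMSO-treated cells for no effect and wells lacking cells for full effect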
Gli cytotox – counter-screen for Gli-SUFU antagonists: cytotoxicity | 2,500 compounds, 32% hits | AID 651994 | cytotoxicity, % at 5 µM | shares compounds with Gli-Sufu block | Sufu-KO-LIGHT cells cytotoxicity, ATP luminescence;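 active = mean cytotoxicity at 5 µM above about 25%, limit read from the data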;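 note: cells exposed to compound overnight for roughly 16 to 18 hours; plate controls were DMSO wells with cells for no effect and medium without cells for full effect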
Wnt3a counter – counter-screen for Gli-SUFU antagonists: Wnt3a reporter inhibition | shares compounds with Gli-Sufu block | Wnt-LIGHT cells, Wnt3a-driven luciferase reporter, luminescence | inhibition, % at 6.25 µM | 2,500 compounds, 20% hits | AID 651995;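 active = mean inhibition above about 25%, limit read from the data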
* = called active by the depositor.

`CCN1C(=O)[C@@H]2Cc3c([nH]c4ccccc34)C(c3cc(OC)c(OC)c(OC)c3)N2C1=S` (stereo partly drawn) gave Jurkat NFkB inh 23, Gli-Sufu block 2, iPSC survival up 0 and 697 NFkB inh 9.
For Cc1ccc(C)c(N2CCN(c3nc4ccccc4c(=O)n3Cc3ccccc3)CC2)c1 the results were Jurkat NFkB inh 8, Gli-Sufu block 55, iPSC survival up 2, 697 NFkB inh -4, TAG inh 5, Gli antag conf 24, Gli cytotox 15 and Wnt3a counter -6.
For S=C(NCC1CCCO1)N1CCN(c2nc(-c3ccccc3)cs2)CC1 (stereo not drawn) the results were Jurkat NFkB inh -2, Gli-Sufu block 13, iPSC survival up 1, Hep lipid drop 1, 697 NFkB inh -38 and TAG inh -17.
`Cc1cccc(-n2ncc3c2CCCC3NC(=O)Cc2c(C)noc2C)c1C` (stereo not drawn) gave Jurkat NFkB inh 27, Gli-Sufu block 59*, iPSC survival up 0, Hep lipid drop -6, 697 NFkB inh -17, TAG inh -3, Gli antag conf 29, Gli cytotox 31* and Wnt3a counter 7.
`COc1cc(/C=C/c2onc(C)c2[N+](=O)[O-])cc(OC)c1OC` gave Jurkat NFkB inh 21, Gli-Sufu block 18, iPSC survival up 0, 697 NFkB inh 6 and TAG inh 3.
Screening COC(=O)c1cc(S(=O)(=O)N2CCC(c3cc(OC)ccc3OC)C2)c[nH]1 (stereo not drawn) returned Jurkat NFkB inh 21, Gli-Sufu block 52, iPSC survival up 0, Hep lipid drop -9, 697 NFkB inh -38, Gli antag conf 45, Gli cytotox 28* and Wnt3a counter 5.
`COc1ccc(CN2CCCCC2C(=O)Nc2ccc(OC)c(OCC(C)C)c2)cc1OC` (stereo not drawn) gave Jurkat NFkB inh -1, Gli-Sufu block 63*, iPSC survival up -2, Hep lipid drop -21, 697 NFkB inh -9, Gli antag conf 21, Gli cytotox 29* and Wnt3a counter -51.
C=CCOc1nc2c(c(=O)n(C)c(=O)n2C)n1Cc1ccc(Cl)cc1 was read as Jurkat NFkB inh 23, Gli-Sufu block 72*, iPSC survival up 1, Hep lipid drop -4, 697 NFkB inh -84, Gli antag conf 61*, Gli cytotox 27* and Wnt3a counter 23.
`Cc1ccccc1NC(=O)Cc1c[nH]c2ccccc12` gave Jurkat NFkB inh -4, Gli-Sufu block 55*, iPSC survival up 0, Hep lipid drop -4, 697 NFkB inh 14, TAG inh 4, Gli antag conf 18, Gli cytotox 18 and Wnt3a counter -37.
COc1ccc(CNC(=O)Nc2nc(C(N)Cc3ccc(F)cc3)cs2)cc1 (stereo not drawn) was read as iPSC survival up -5 and TAG inh 20.
For CC1CN(C(=O)c2ccccc2OCc2ccccc2Cl)CC(C)O1 (stereo not drawn) the results were Jurkat NFkB inh -8, Gli-Sufu block 0, iPSC survival up 0, 697 NFkB inh 16 and TAG inh 1.
`CC(=O)N1CC=CC1(CC(C)C)C(=O)NCCc1c[nH]c2ccccc12` (stereo not drawn) gave Jurkat NFkB inh -6, Gli-Sufu block 95*, iPSC survival up 1, Hep lipid drop -18, 697 NFkB inh -20, TAG inh 9, Gli antag conf 26, Gli cytotox -4 and Wnt3a counter -22.
COC(=O)c1cc(S(=O)(=O)N2CCC(c3ccccc3)C2)c[nH]1 (stereo not drawn) was read as Jurkat NFkB inh 16, Gli-Sufu block 14, iPSC survival up 0, Hep lipid drop 13 and 697 NFkB inh 4.
For CCNC(=S)N(CCc1cccc(C)c1)Cc1cc2cc(OC)c(OC)cc2[nH]c1=O the results were Jurkat NFkB inh -13, Gli-Sufu block 52, iPSC survival up -1, Hep lipid drop -20, 697 NFkB inh 4, TAG inh 8, Gli antag conf 14, Gli cytotox 25 and Wnt3a counter -22.
For COc1ccc(/C=C/c2cccc[n+]2C)c(O)c1 the results were Jurkat NFkB inh -28, Gli-Sufu block 34, iPSC survival up 0, Hep lipid drop -2 and 697 NFkB inh -38.
S=C(NC1CC2CCC1C2)N1CCN(c2cccc(Cl)c2)CC1 (stereo not drawn) was read as Jurkat NFkB inh 6, Gli-Sufu block 18, iPSC survival up -1, Hep lipid drop -4, 697 NFkB inh 3 and TAG inh -9.
CCN1C(=O)CCN(C2CCCC2)c2nc(Nc3ccc(C(=O)NC4CCN(C)CC4)cc3OC)ncc21 was read as Gli-Sufu block 71*, iPSC survival up -6, TAG inh 103, Gli antag conf 60*, Gli cytotox 24 and Wnt3a counter -87.
CCn1c2ccccc2c2cc(NC(=O)CSc3nccc(=O)[nH]3)ccc21 was read as Jurkat NFkB inh -32, Gli-Sufu block 1, iPSC survival up 1, Hep lipid drop 15, 697 NFkB inh -14 and TAG inh 6.
For COc1ccc(-c2nc(-c3ccc(NC(=O)c4ccc(Br)o4)cc3)no2)cc1OC the results were Jurkat NFkB inh -62, Gli-Sufu block -17, iPSC survival up -5, 697 NFkB inh -40 and TAG inh 31.
CN(Cc1nc2ccccc2c(=O)[nH]1)Cc1nc2ccsc2c(=O)[nH]1 was read as Jurkat NFkB inh -3, Gli-Sufu block 62*, iPSC survival up 3, Hep lipid drop 27, 697 NFkB inh 8, TAG inh 7, Gli antag conf 31, Gli cytotox 12 and Wnt3a counter 39*.
`Cc1nnc(NC(=O)CSc2ccc3nnc(-c4cccnc4)n3n2)s1` gave Jurkat NFkB inh -11, Hep lipid drop -3 and 697 NFkB inh -13.
Screening Cc1cc(=O)oc2cc(OCC3CC(c4ccc(N(C)C)cc4)=NO3)ccc12 (stereo not drawn) returned Jurkat NFkB inh 0, Gli-Sufu block 99*, iPSC survival up -1, 697 NFkB inh 6, TAG inh -6, Gli antag conf 0, Gli cytotox 17 and Wnt3a counter -71.
`CCCCN1CCc2c(c3ccccc3n2Cc2ccccc2)C1` gave Jurkat NFkB inh 12, Gli-Sufu block 60*, iPSC survival up 0, Hep lipid drop 2, 697 NFkB inh 1, Gli antag conf 35, Gli cytotox 1 and Wnt3a counter -31.
